Measurements from ChEMBL document CHEMBL1828575, “Design, synthesis and antiproliferative activities of biarylolefins based on polyhydroxylated and carbohydrate scaffolds” (Eur J Med Chem, 2011).

What was measured:
Type in all cases: functional
[1] = tested on: DU-145; experiment: Cytotoxicity against human DU145 cells assessed as cellular growth at 10 uM after 48 hrs by SRB assay
Outline: (§1)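 NCI60 single-dose screen of cells in RPMI 1640 with 5% FBS and 2 mM L-glutamine, preincubated 24 h at 37 °C, 5% CO₂. Cells were then exposed 48 h to compound added from DMSO stock. TCA-fixed, stained with 0.4% SRB in 1% acetic acid, dye solubilised in 10 mM Tris base and read at 515 nm. Growth is given as percent of untreated control.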

[2] = tested on: KM12; experiment: Cytotoxicity against human KM12 cells assessed as cellular growth at 10 uM after 48 hrs by SRB assay; outline: as §1
[3] = tested on: NCI-H522; experiment: Cytotoxicity against human NCI-H522 cells assessed as cellular growth at 10 uM after 48 hrs by SRB assay
Outline: (§2)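 NCI-60 panel lines grown in RPMI 1640 with 5% FBS and 2 mM L-glutamine. Plated at 5000–40,000 cells/well and preincubated 24 h at 37 °C, 5% CO₂, with time-zero plates fixed in TCA. Compounds, dissolved in DMSO and diluted in medium, were applied for 48 h. Cells were TCA-fixed (10% final for adherent, 16% for suspension) and stained with 0.4% SRB in 1% acetic acid. Dye was solubilised in 10 mM Tris base and read at 515 nm; growth was expressed as a percentage of untreated control.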

[4] = tested on: RPMI-8226; experiment: Cytotoxicity against human RPMI8226 cells assessed as cellular growth at 10 uM after 48 hrs by SRB assay; outline: as §2
[5] = tested on: HOP-62; experiment: Cytotoxicity against human HOP62 cells assessed as cellular growth at 10 uM after 48 hrs by SRB assay; outline: as §1
[6] = tested on: EKVX; experiment: Cytotoxicity against human EKVX cells assessed as cellular growth at 10 uM after 48 hrs by SRB assay; outline: as §1
[7] = tested on: U-251; experiment: Cytotoxicity against human U251 cells assessed as cellular growth at 10 uM after 48 hrs by SRB assay; outline: as §2
[8] = tested on: M14; experiment: Cytotoxicity against human M14 cells assessed as cellular growth at 10 uM after 48 hrs by SRB assay; outline: as §1
[9] = tested on: OVCAR-5; experiment: Cytotoxicity against human OVCAR5 cells assessed as cellular growth at 10 uM after 48 hrs by SRB assay; outline: as §2
[10] = tested on: NCI/ADR-RES; experiment: Cytotoxicity against human NCI/ADR-RES cells assessed as cellular growth at 10 uM after 48 hrs by SRB assay; outline: as §2
[11] = tested on: BT-549; experiment: Cytotoxicity against human BT549 cells assessed as cellular growth at 10 uM after 48 hrs by SRB assay; outline: as §1
[12] = tested on: MDA-MB-468; experiment: Cytotoxicity against human MDA-MB-468 cells assessed as cellular growth at 10 uM after 48 hrs by SRB assay; outline: as §2
[13] = tested on: KM12; experiment: Antitumor activity against human KM12 cells after 48 hrs by SRB assay; settings: KM12, 48 h
Outline: (§3)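 NCI60 panel in RPMI 1640 with 5% FBS and 2 mM L-glutamine. Cells were plated at 5000–40,000/well by doubling time, held 24 h, then time-zero plates were TCA-fixed. Five concentrations (10-fold or half-log dilutions of DMSO stocks) were applied for 48 h at 37 °C, 5% CO2. Cells were fixed with cold TCA (10% final adherent, 16% suspension) and stained with 0.4% SRB. Bound dye was dissolved in 10 mM Tris and read at 515 nm. GI50, TGI and LC50 were calculated per line.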

[14] = tested on: MDA-MB-435; experiment: Antitumor activity against human MDA-MB-435 cells after 48 hrs by SRB assay; settings: MDA-MB-435, 48 h; outline: as §3
[15] = tested on: RXF 393; experiment: Antitumor activity against human RXF393 cells after 48 hrs by SRB assay; settings: RXF 393, 48 h; outline: as §3
[16] = tested on: T47D; experiment: Antitumor activity against human T47D cells after 48 hrs by SRB assay
Outline: (§4)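 NCI60 panel cells grown in RPMI 1640 with 5% FBS and 2 mM L-glutamine, plated at 5000–40,000 cells/well and preincubated 24 h at 37 °C, 5% CO₂. Compound was added from DMSO at five concentrations, 10-fold or 1/2 log dilutions, then incubated 48 h.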

[17] = tested on: DU-145; experiment: Antitumor activity against human DU145 cells after 48 hrs by SRB assay; settings: DU-145, 48 h; outline: as §3
[18] = tested on: TK-10; experiment: Antitumor activity against human TK10 cells after 48 hrs by SRB assay; settings: TK-10, 48 h; outline: as §4
[19] = tested on: SN12C; experiment: Antitumor activity against human SN12C cells after 48 hrs by SRB assay; outline: as §4
[20] = tested on: CAKI-1; experiment: Antitumor activity against human Caki1 cells after 48 hrs by SRB assay; settings: CAKI-1, 48 h; outline: as §3
[21] = tested on: UACC-62; experiment: Antitumor activity against human UACC62 cells after 48 hrs by SRB assay; settings: UACC-62, 48 h; outline: as §4
[22] = tested on: NCI-H460; experiment: Antitumor activity against human NCI-H460 cells after 48 hrs by SRB assay; settings: NCI-H460, 48 h; outline: as §3
[23] = tested on: A549; experiment: Antitumor activity against human A549 cells after 48 hrs by SRB assay; settings: A549, 48 h; outline: as §3
[24] = read-out: LC50 (the source's name)
[25] = read-out: pLC50 (the source's name) (converted)

COc1cc(/C(=C2\O[C@@H]([C@H]3COC(C)(C)O3)[C@H]3OC(C)(C)O[C@@H]23)c2ccc3ccccc3c2)cc(OC)c1OC
Activity [1]: 2.86%
Activity [2]: 33.42%
Activity [3]: 8.05%
Activity [4]: 36.83%
Activity [5]: 47.96%
Activity [6]: 53.7%
Activity [7]: 18%
Activity [8]: 62.78%
Activity [9]: 38.17%
Activity [10]: 25.91%
Activity [11]: 22.16%
Activity [12]: 51.21%
GI50 [13]: 6 µM
LC50 [13]: > 100 µM
TGI [13]: > 100 µM
GI50 [14]: 3.61 µM
TGI [14]: 17.5 µM
CC50 [14, 24]: > 100 µM
GI50 [15]: 2.54 µM
TGI [15]: 5.99 µM
CC50 [15, 24]: 32.6 µM
GI50 ([16]; read-out: GI50): 3.45 µM
CC50 [16, 24]: > 100 µM
TGI ([16]; read-out: TGI): 40.6 µM
GI50 ([16]; read-out: pGI50 (converted)): 3.47 µM
CC50 [16, 25]: > 100 µM
TGI ([16]; read-out: pTGI (converted)): 40.7 µM
GI50 ([17]; read-out: GI50): 4.33 µM
CC50 [17, 24]: > 100 µM
TGI ([17]; read-out: TGI): > 100 µM
GI50 ([17]; read-out: pGI50 (converted)): 4.37 µM
CC50 [17, 25]: > 100 µM
TGI ([17]; read-out: pTGI (converted)): > 100 µM
GI50 ([18]; read-out: GI50): 3.2 µM
CC50 [18, 24]: > 100 µM
TGI ([18]; read-out: TGI): 7.2 µM
GI50 ([18]; read-out: pGI50 (converted)): 3.16 µM
CC50 [18, 25]: > 100 µM
TGI ([18]; read-out: pTGI (converted)): 7.24 µM
GI50 ([19]; read-out: GI50): 3.65 µM
CC50 [19, 24]: > 100 µM
TGI ([19]; read-out: TGI): > 100 µM
GI50 ([19]; read-out: pGI50 (converted)): 3.16 µM
CC50 [19, 25]: > 100 µM
TGI ([19]; read-out: pTGI): > 100 µM
GI50 ([20]; read-out: GI50): 4.54 µM
CC50 [20, 24]: > 100 µM
TGI ([20]; read-out: TGI): > 100 µM
GI50 ([20]; read-out: pGI50 (converted)): 3.63 µM
CC50 [20, 25]: > 100 µM
TGI ([20]; read-out: pTGI (converted)): > 100 µM
GI50 ([21]; read-out: GI50): 7.13 µM
CC50 [21, 24]: > 100 µM
TGI ([21]; read-out: TGI): 67.9 µM
GI50 ([21]; read-out: pGI50 (converted)): 3.31 µM
CC50 [21, 25]: > 100 µM
TGI ([21]; read-out: pTGI (converted)): 67.6 µM
GI50 ([22]; read-out: GI50): 4.1 µM
CC50 [22, 24]: > 100 µM
TGI ([22]; read-out: TGI): > 100 µM
GI50 ([22]; read-out: pGI50 (converted)): 4.07 µM
CC50 [22, 25]: > 100 µM
TGI ([22]; read-out: pTGI): > 100 µM
GI50 ([23]; read-out: GI50): 3.09 µM
CC50 [23, 24]: > 100 µM
TGI ([23]; read-out: TGI): 9.55 µM
GI50 ([23]; read-out: pGI50 (converted)): 3.09 µM
CC50 [23, 25]: > 100 µM
TGI ([23]; read-out: pTGI (converted)): 9.55 µM
